# Assays:
# [1] = system: Human alphaherpesvirus 2; assay: In vivo efficacy of compound against HSV-2 strain A133 in the mouse system model was measured at 6.25 dose(mg/kg), activity expressed as Survivors counted on day 21; 5/5; type: functional
# Method in brief: (§1)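 Female albino mice (15-18 g) were challenged ip with 0.2 mL virus suspension at (5-15) × LD50. Starting 1 h later, they were dosed sc (0.2 mL, saline) twice daily for 4 days. Doses were the maximum tolerated dose and serial dilutions of it. Groups had 5-10 mice. Survivors were counted on day 21, and ED50 (mg/kg per dose) came from logit transformation (Litchfield–Wilcoxon).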
# [2] = system: Human alphaherpesvirus 2; assay: In vivo efficacy of compound against HSV-2 strain A133 in the mouse system model was measured at 0.8 dose(mg/kg), activity expressed as Survivors counted on day 21; 2/5; type: functional; method in brief: as §1
# [3] = system: Human alphaherpesvirus 2; assay: Compound was measured for the inhibition of HSV-2 strain A133 in the mouse system model at 3.1 dose(mg/kg); type: functional; method in brief: as §1
# [4] = system: Human alphaherpesvirus 2; assay: Concentration required to inhibit HSV-2 strain 186 cytopathic effect by 50% was measured by plaque reduction assay; type: functional; conditions: for IC50: Human alphaherpesvirus 2, read-out: ID50 (the source's name)
# Method in brief: (§2)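 Plaque reduction in confluent Vero monolayers infected with 30-40 PFU of HSV-1 KOS or HSV-2 186, with 1 h adsorption at 37 °C. Cells were then overlaid with maintenance medium containing 0.75% carboxymethylcellulose and a range of compound concentrations. After 2 days at 37 °C, cells were fixed and stained and plaques counted. ID50 is the concentration giving 50% plaque reduction.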
# [5] = system: Human alphaherpesvirus 2; assay: In vivo efficacy of compound against HSV-1 strain A133 in the mouse system model was measured at 1.6 dose(mg/kg), activity expressed as Survivors counted on day 21; 4/5; type: functional; method in brief: as §1
# [6] = system: Human alphaherpesvirus 2; assay: In vivo efficacy of compound against HSV-2 strain A133 in the mouse system model was measured at 0.4 dose(mg/kg), activity expressed as Survivors counted on day 21; 0/5; type: functional; method in brief: as §1
# [7] = system: Human alphaherpesvirus 2; assay: In vivo efficacy of compound against HSV-2 strain A133 in the mouse system model was measured at 3.1 dose(mg/kg), activity expressed as Survivors counted on day 21; 4/5; type: functional; method in brief: as §1
# [8] = system: Human alphaherpesvirus 1; assay: In vivo efficacy of compound against HSV-1 strain A133 in the mouse system model was measured at 1.6 dose(mg/kg), activity expressed as Survivors counted on day 21; 2/5; type: functional; method in brief: as §1
# [9] = system: Human alphaherpesvirus 1; assay: In vivo efficacy of compound against HSV-1 strain A133 in the mouse system model was measured at 3.1 dose(mg/kg), activity expressed as Survivors counted on day 21; 4/5; type: functional; method in brief: as §1
# [10] = system: Human alphaherpesvirus 1; assay: Concentration required to inhibit HSV-1 strain KOS cytopathic effect by 50% was measured by plaque reduction assay; type: functional; conditions: for IC50: Human alphaherpesvirus 1, read-out: ID50 (the source's name); method in brief: as §2
# [11] = system: Human alphaherpesvirus 1; assay: In vivo efficacy of compound against HSV-1 strain A133 in the mouse system model was measured at 0.1 dose(mg/kg), activity expressed as Survivors counted on day 21; 0/5; type: functional; method in brief: as §1
# [12] = system: Human alphaherpesvirus 1; assay: In vivo efficacy of compound against HSV-1 strain A133 in the mouse system model was measured at 0.4 dose(mg/kg), activity expressed as Survivors counted on day 21; 2/5; type: functional; method in brief: as §1
# [13] = system: Human alphaherpesvirus 1; assay: Compound was measured for the inhibition of HSV-1 strain A133 in the mouse system model at 1.6 dose(mg/kg); type: functional; method in brief: as §1
# [14] = system: Vero; assay: Cytotoxicity was evaluated by measuring the dose affecting 50% of mock-infected Vero monolayers; type: functional; conditions: Chlorocebus sabaeus, read-out: ID50 (the source's name)
# Method in brief: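 Mock-infected confluent Vero monolayers were incubated with compound for 48 h at 37 °C and examined microscopically. Gross changes in staining, cell number or morphology were scored. The value is the dose affecting 50% of the monolayer.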
# [15] = system: Human alphaherpesvirus 2; assay: In vivo efficacy of compound against HSV-2 strain A133 in the mouse system model was measured at 50 dose(mg/kg), activity expressed as Survivors counted on day 21; 1/5; type: functional; method in brief: as §1
# [16] = system: Human alphaherpesvirus 2; assay: In vivo efficacy of compound against HSV-2 strain A133 in the mouse system model was measured at 6.25 dose(mg/kg), activity expressed as Survivors counted on day 21; type: functional; method in brief: as §1
# [17] = system: Human alphaherpesvirus 2; assay: Compound was measured for the inhibition of HSV-2 strain A133 in the mouse system model at 25 dose(mg/kg); type: functional; method in brief: as §1
# [18] = system: Human alphaherpesvirus 1; assay: In vivo efficacy of compound against HSV-1 strain A133 in the mouse system model was measured at 25 dose(mg/kg), activity expressed as Survivors counted on day 21; 2/5; type: functional; method in brief: as §1
# [19] = system: Human alphaherpesvirus 1; assay: In vivo efficacy of compound against HSV-1 strain A133 in the mouse system model was measured at 6.25 dose(mg/kg), activity expressed as Survivors counted on day 21; 0/10; type: functional; method in brief: as §1
# [20] = system: Human alphaherpesvirus 1; assay: In vivo efficacy of compound against HSV-1 strain A133 in the mouse system model was measured at 100 dose(mg/kg), activity expressed as Survivors counted on day 21; 3/5; type: functional; method in brief: as §1
# [21] = system: Human alphaherpesvirus 1; assay: In vivo efficacy of compound against HSV-1 strain A133 in the mouse system model was measured at 100 dose(mg/kg), activity expressed as Survivors counted on day 21; 8/10; type: functional; method in brief: as §1
# [22] = system: Human alphaherpesvirus 1; assay: In vivo efficacy of compound against HSV-1 strain A133 in the mouse system model was measured at 25 dose(mg/kg), activity expressed as Survivors counted on day 21; 1/10; type: functional; method in brief: as §1
# [23] = system: Human alphaherpesvirus 1; assay: Compound was measured for the inhibition of HSV-1 strain A133 in the mouse system model at 25 dose(mg/kg); type: functional; method in brief: as §1
# [24] = system: Human alphaherpesvirus 1; assay: In vivo efficacy of compound against HSV-1 strain A133 in the mouse system model was measured at 6.25 dose(mg/kg), activity expressed as Survivors counted on day 21; 0/5; type: functional; method in brief: as §1
# [25] = system: Human alphaherpesvirus 2; assay: In vivo efficacy of compound against HSV-2 strain CT in the mouse system model was measured at 100dose(mg/kg), activity expressed as Survivors counted on day 21; 2/5
# [26] = system: Human alphaherpesvirus 2; assay: In vivo efficacy of compound against HSV-2 strain CT in the mouse system model was measured at 25 dose(mg/kg), activity expressed as Survivors counted on day 21; 3/5
# [27] = system: Human alphaherpesvirus 2; assay: In vivo efficacy of compound against HSV-2 strain CT in the mouse system model was measured at 25 dose(mg/kg), activity expressed as Survivors counted on day 21; 2/10
# [28] = system: Human alphaherpesvirus 2; assay: In vivo efficacy of compound against HSV-2 strain CT in the mouse system model was measured at 100 dose(mg/kg), activity expressed as Survivors counted on day 21; 7/10
# [29] = system: Human alphaherpesvirus 2; assay: In vivo efficacy of compound against HSV-2 strain A133 in the mouse system model was measured at 6.25 dose(mg/kg), activity expressed as Survivors counted on day 21; […]; type: functional; method in brief: as §1
# [30] = system: Human alphaherpesvirus 2; assay: In vivo efficacy of compound against HSV-2 strain A133 in the mouse system model was measured at 0.025 dose(mg/kg), activity expressed as Survivors counted on day 21; 0/10; type: functional; method in brief: as §1
# [31] = system: Human alphaherpesvirus 1; assay: In vivo efficacy of compound against HSV-1 strain A133 in the mouse system model was measured at 3.1 dose(mg/kg), activity expressed as Survivors counted on day 21; 10/10; type: functional; method in brief: as §1
# [32] = system: Human alphaherpesvirus 1; assay: In vivo efficacy of compound against HSV-1 strain A133 in the mouse system model was measured at 0.012 dose(mg/kg), activity expressed as Survivors counted on day 21; 1/10; type: functional; method in brief: as §1
# [33] = system: Human alphaherpesvirus 1; assay: In vivo efficacy of compound against HSV-1 strain A133 in the mouse system model was measured at 0.05 dose(mg/kg), activity expressed as Survivors counted on day 21; 1/10; type: functional; method in brief: as §1
# [34] = system: Human alphaherpesvirus 1; assay: In vivo efficacy of compound against HSV-1 strain A133 in the mouse system model was measured at 0.2 dose(mg/kg), activity expressed as Survivors counted on day 21; 4/10; type: functional; method in brief: as §1
# [35] = system: Human alphaherpesvirus 1; assay: In vivo efficacy of compound against HSV-1 strain A133 in the mouse system model was measured at 0.8 dose(mg/kg), activity expressed as Survivors counted on day 21; 10/10; type: functional; method in brief: as §1
# [36] = system: Human alphaherpesvirus 1; assay: Compound was measured for the inhibition of HSV-1 strain A133 in the mouse system model at 0.2 dose(mg/kg); type: functional; method in brief: as §1
# [37] = system: Human alphaherpesvirus 2; assay: Compound was measured for the inhibition of HSV-2 strain A133 in the mouse system model at 0.7 dose(mg/kg); type: functional; method in brief: as §1
# [38] = system: Human alphaherpesvirus 2; assay: In vivo efficacy of compound against HSV-2 strain CT in the mouse system model was measured at 0.1 dose(mg/kg), activity expressed as Survivors counted on day 21; 2/10
# [39] = system: Human alphaherpesvirus 2; assay: In vivo efficacy of compound against HSV-2 strain CT in the mouse system model was measured at 0.7 dose(mg/kg), activity expressed as Survivors counted on day 21; 2/10
# [40] = system: Human alphaherpesvirus 2; assay: In vivo efficacy of compound against HSV-2 strain CT in the mouse system model was measured at 1.6 dose(mg/kg), activity expressed as Survivors counted on day 21; 7/10
smiles,measurement,setting,value
"Nc1nc(O)c2ncn(C3CC(O)C(CO)C3F)c2n1 (single isomer, unassigned; (+))",Survivors,[1],5
same,Survivors,[2],2
same,ED50,[3],1.1 mg/kg
same,ID50,[4],0.77 µg/mL
same,Survivors,[5],4
same,Survivors,[6],0
same,Survivors,[7],4
same,Survivors,[8],2
same,Survivors,[9],4
same,ID50,[10],0.16 µg/mL
same,Survivors,[11],0
same,Survivors,[12],2
same,ED50,[13],0.97 mg/kg
same,IC50,[14],> 300 µg/mL
Nc1nc(O)c2ncn([C@@H]3O[C@H](CO)[C@@H](O)[C@@H]3F)c2n1 [F-ARAG],IC50,[4],19 µg/mL
same,IC50,[10],5 µg/mL
same,IC50,[14],> 100 µg/mL
Nc1nc2c(ncn2COCCO)c(=O)[nH]1 [ACYCLOVIR],Survivors,[15],1
same,Survivors,[16],0
same,ED50,[17],58 mg/kg
same,IC50,[4],0.6 µg/mL
same,Survivors,[18],2
same,Survivors,[19],0
same,IC50,[10],0.2 µg/mL
same,Survivors,[20],3
same,Survivors,[21],8
same,Survivors,[22],1
same,ED50,[23],~50 mg/kg
same,ED50,"[23]; Human alphaherpesvirus 1, read-out: ED50",58 mg/kg
same,Survivors,[24],0
same,IC50,[14],> 300 µg/mL
same,Survivors,[25],2
same,Survivors,[26],3
same,Survivors,[27],2
same,Survivors,[28],7
"Nc1nc(O)c2ncn(C3CC(O)C(CO)C3F)c2n1 (single isomer, unassigned; (-))",ID50,[4],155 µg/mL
same,ID50,[10],15 µg/mL
Nc1nc2c(ncn2[C@@H]2C[C@H](CO)[C@@H](O)[C@H]2F)c(=O)[nH]1,IC50,[4],70 µg/mL
same,IC50,[10],2.35 µg/mL
same,IC50,[14],> 300 µg/mL
Nc1nc2c(ncn2[C@@H]2C[C@H](CO)[C@@H](O)[C@@H]2F)c(=O)[nH]1,Survivors,[29],9
same,IC50,[4],0.05 µg/mL
same,Survivors,[30],0
same,Survivors,[31],10
same,IC50,[10],0.006 µg/mL
same,Survivors,[32],1
same,Survivors,[33],1
same,Survivors,[34],4
same,Survivors,[35],10
same,ED50,[36],0.2 mg/kg
same,IC50,[14],> 300 µg/mL
same,ED50,[37],0.8 mg/kg
same,Survivors,[38],2
same,Survivors,[39],2
same,Survivors,[40],7
Nc1nc(O)c2ncn([C@@H]3C[C@H](CO)[C@@H](O)C3)c2n1,IC50,[4],0.44 µg/mL
same,IC50,[10],0.06 µg/mL
same,IC50,[14],300 µg/mL

# From ChEMBL document CHEMBL1125642, “Fluorocarbocyclic nucleosides: synthesis and antiviral activity of 2'- and 6'-fluorocarbocyclic 2'-deoxy guanosines” (1991)
